# Sampled rows, rich in hits. Any-hit rate of the full collection: about 5.9%.
# IDH1 mut inh: inhibitors of IDH1 R132H reductase, primary screen, biochemical, plate reader, single point; inhibition, % at 10 µM; AID 624101, 2012; Isocitrate dehydrogenase [NADP] cytoplasmic (Homo sapiens), O75874; diaphorase/resazurin fluorescence, 60 min; 70,000 tested, 0.18% active; in the data active = inhibition above about 34%;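 note: 0% = DMSO and 100% = no enzyme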
# Pf Dd2 inh: P. falciparum Dd2 growth inhibitors, primary screen, SYBR Green fluorescence, single dose replicates. 72 h; active compounds read low. activity change, % at 10 µM. 94,000 tested, 2.3% active. AID 1159554, 2015; in the data active = activity change below about -80%
# KDM4C inh: inhibitors of GASC-1 (KDM4C) histone demethylase, primary screen, biochemical, single concentration HTS; GST-KDM4C 2-372, H3K9me3 peptide, LANCE TR-FRET; 96,000 tested, 0.15% active; Lysine-specific demethylase 4C (Homo sapiens), Q9H3R0; inhibition, % at 12.5 µM;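 active = mean replicate inhibition above about 25%, with at least 55% of replicates also reaching it, limit read from the data, passing the limit was not always enough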
# Target sequence (Q9H3R0 2-372 limits assumed): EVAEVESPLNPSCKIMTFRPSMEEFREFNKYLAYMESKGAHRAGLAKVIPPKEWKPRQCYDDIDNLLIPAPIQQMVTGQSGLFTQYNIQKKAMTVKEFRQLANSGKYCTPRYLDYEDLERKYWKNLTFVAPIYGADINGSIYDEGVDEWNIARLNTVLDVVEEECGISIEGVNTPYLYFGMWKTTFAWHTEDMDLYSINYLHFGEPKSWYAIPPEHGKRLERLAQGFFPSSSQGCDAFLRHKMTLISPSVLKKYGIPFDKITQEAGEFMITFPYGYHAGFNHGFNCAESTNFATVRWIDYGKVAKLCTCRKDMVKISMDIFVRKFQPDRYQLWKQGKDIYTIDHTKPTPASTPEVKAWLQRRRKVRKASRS
#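 material = GST-tagged GASC-1 (JMJD2C) catalytic fragment, aa 2-372 | amount = enzyme final amount 10 nM | medium = HEPES buffer, pH 7.5, plus ascorbate | also added = H3K9me3 peptide substrate, Fe(II), 2-oxoglutarate | dosing = single dose | times = 30 min demethylation and 1 h detection at room temperature | detection = LANCE TR-FRET | read-out basis = Fall in 671/618 emission ratio as inhibition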
# T cruzi growth: T. cruzi intracellular proliferation inhibitors, primary screen, cell-based, beta-gal Tulahuen parasites, NIH3T3 host, luminescence; T. cruzi beta-gal in NIH3T3, GalScreen luminescence, 90 h; AID 624255, 2012; inhibition, % at 8.34 µM; 77,000 tested, 5.9% active;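 active = mean inhibition above about 93%, with at least 55% of replicates each passing it, limit read from the data, passing the limit was not always enough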
# The depositor's hits bear a star; ? = inconclusive; / = not tested or not shown.
SMILES,IDH1 mut inh,Pf Dd2 inh,KDM4C inh,T cruzi growth
COC(=O)c1ccc(NC(=O)CN2C(=O)C3C4CC(c5ccccc5)C(C4)C3C2=O)cc1 (configuration not stated),0,/,/,/
Cc1ccc(S(=O)(=O)N2CCN(C(=O)CSc3nnc4sc5ccccc5n34)CC2)cc1,0,/,/,/
COc1cccc(CN2CCCCN3[C@H](CO)[C@@H](c4ccc(-c5cccnc5)cc4)[C@H]3C2)c1,/,-56,0,30
Cc1ccc(S(=O)(=O)N(C)C[C@H]2Oc3ccc(NC(=O)Cc4cn(C)c5ccccc45)cc3C(=O)N([C@H](C)CO)C[C@@H]2C)cc1,/,-83*,-3,26
COc1ccc(C#Cc2ccc3c(c2)O[C@H](CN(C)S(=O)(=O)c2ccccc2F)[C@@H](C)CN([C@@H](C)CO)S3(=O)=O)cc1,0,-86*,-6,/
COc1ccc(-c2ccc([C@@H]3[C@H]4CN(C(=O)NC(C)C)CC(=O)N4[C@H]3CO)cc2)cc1,/,-87*,0,/
CC(=O)Nc1ccccc1SCC(=O)Nc1ccc(C)cc1,0,/,/,/
CCCC#Cc1ccc2c(c1)O[C@H](CN(C)C(=O)Nc1ccc(OC)cc1)[C@@H](C)CN([C@H](C)CO)S2(=O)=O,/,-35,1,75
COc1ccc([N+](=O)[O-])cc1N(CC(=O)Nc1cccc(C)c1)S(C)(=O)=O,1,/,/,/
Cc1ccc(OCC(=O)Nc2ccccc2-c2nc3ccccc3s2)cc1C,0,/,/,/
Cc1ccc(S(=O)(=O)Nc2ccc3c(c2)C(=O)N([C@H](C)CO)C[C@@H](C)[C@@H](CN(C)C(=O)Nc2ccccc2)OCCCC[C@@H](C)O3)cc1,1,-83*,-1,-60
C[C@@H]1CCCCO[C@H](CN(C)CC2CCCCC2)[C@H](C)CN([C@@H](C)CO)C(=O)c2cc(NC(=O)Nc3cccc4ccccc34)ccc2O1,/,-88*,0,121
Fc1cccc(Cl)c1CN1CCN(CCCNc2ncnc3scc(-c4ccccc4)c23)CC1,-3,/,/,/
C[C@H]1CCCCO[C@H](CN(C)C(=O)Nc2ccc(C(F)(F)F)cc2)[C@@H](C)CN([C@@H](C)CO)C(=O)c2cc(NC(=O)Nc3ccc(F)cc3)ccc2O1,0,-80*,0,101
C[C@@H]1CN([C@@H](C)CO)C(=O)Cc2cc(NC(=O)Cn3cnnn3)ccc2O[C@H]1CN(C)Cc1ccc(C(F)(F)F)cc1,74*,-8,?,66
C[C@@H]1CN([C@@H](C)CO)C(=O)c2cccc(NS(=O)(=O)c3ccccc3)c2O[C@@H]1CN(C)Cc1ccc(C(=O)Nc2ccccc2N)cc1,/,-92*,-2,81
COc1cccc(NC(=O)N[C@@H]2C=C[C@@H](CC(=O)N3CCCCC3)O[C@@H]2CO)c1,/,-1,34*,/
C[C@H](CO)N1C[C@H](C)[C@H](CN(C)Cc2ccc(C(=O)Nc3ccccc3N)cc2)Oc2c(NS(=O)(=O)c3ccc(F)cc3)cccc2C1=O,0,-85*,3,/
O=S(=O)(Nc1ncccn1)c1ccc(NS(=O)(=O)c2cc(Cl)ccc2Cl)cc1,0,/,/,/
COc1cccc(CN2CCCCN3[C@H](CO)[C@@H](c4ccc(C#Cc5cccnc5)cc4)[C@H]3C2)c1,/,-86*,1,94
CCCc1cn([C@H]2C[C@@H]3O[C@H](CO)CC[C@@H]3O[C@@H]2CCc2ccc(-c3cccc(OC)c3)cc2)nn1,/,-69,/,/
C[C@@H]1CN([C@@H](C)CO)C(=O)c2cccc(NC(=O)c3ccc(-c4nccs4)cc3)c2O[C@H]1CN(C)Cc1ccc(C(=O)Nc2ccccc2N)cc1,/,-93*,-1,82
COc1ccc2c3c([nH]c2c1)[C@H](CO)N(C(=O)Nc1ccc(F)cc1)CC31CCN(C(=O)Nc2ccc3c(c2)OCO3)CC1,/,-86*,0,/
Cc1[nH]c2ccc(CN3C(=O)c4ccccc4C3=O)cc2c1C,0,/,/,/
C[C@@H]1CCCCO[C@@H](CN(C)C(=O)Nc2ccc3c(c2)OCO3)[C@@H](C)CN([C@@H](C)CO)C(=O)c2cc(NC(=O)Nc3ccc(C(F)(F)F)cc3)ccc2O1,0,-92*,0,/
SMILES,IDH1 mut inh,Pf Dd2 inh,KDM4C inh,T cruzi growth
COc1ccc(NC(=O)Nc2ccc3c(c2)C(=O)N([C@H](C)CO)C[C@@H](C)[C@@H](CN(C)C(=O)Nc2ccc(OC)cc2)OCCCC[C@@H](C)O3)cc1,2,-56,0,/
CC(=O)c1cccc(NC(=O)CCN2C(=O)C3CC=C(Cl)CC3C2=O)c1 (configuration not stated),0,/,/,/
C[C@@H]1CN([C@@H](C)CO)C(=O)c2cc(NC(=O)Nc3ccc(F)cc3)ccc2O[C@@H](C)CCCCO[C@@H]1CN(C)Cc1ccc2c(c1)OCO2,/,-83*,-1,75
O=C(CCCC(=O)Nc1cc(C(F)(F)F)ccc1Cl)Nc1cc(C(F)(F)F)ccc1Cl,0,/,/,/
O=C(NO)c1cccc(C(=O)N/N=C/c2ccccc2C(=O)O)c1,-1,/,/,/
COc1ccc2c3c(n(C)c2c1)[C@H](CO)N(Cc1ccccc1)CC31CCN(C(=O)C2CC2)CC1,/,-83*,-2,/
C[C@@H]1CCCCO[C@H](CN(C)C(=O)Nc2cccc3ccccc23)[C@H](C)CN([C@@H](C)CO)C(=O)c2cc(NC(=O)Nc3cccc4ccccc34)ccc2O1,/,-22,0,38
COc1ccc(S(=O)(=O)N2CC3(CN(Cc4ccncc4)[C@H](CO)c4[nH]c5cc(OC)ccc5c43)C2)cc1,/,-62,0,/
C[C@H](CO)N1C[C@H](C)[C@H](CN(C)C(=O)Nc2ccccc2)Oc2ncc(C#CC3CCCC3)cc2C1=O,/,-34,-1,61
COc1ccc(S(=O)(=O)N(C)C[C@H]2OCCCC[C@H](C)Oc3ccc(NC(=O)Nc4cccc5ccccc45)cc3C(=O)N([C@@H](C)CO)C[C@H]2C)cc1,4,-83*,-1,43
C[C@H](CO)N1C[C@H](C)[C@@H](CN(C)C(=O)C2CCC2)Oc2cc(C#CC3CC3)ccc2S1(=O)=O,-2,-35,-2,76
C[C@@H]1CN([C@H](C)CO)C(=O)c2cc(NC(=O)Cc3ccccc3)ccc2O[C@@H](C)CCCCO[C@@H]1CN(C)Cc1ccc(Cl)c(Cl)c1,/,-55,0,91
CCCC#Cc1ccc([C@@H]2[C@H]3CN(C(=O)c4ccc5c(c4)OCO5)CCCCN3[C@H]2CO)cc1,/,-34,-1,94
COC(=O)c1cnn(-c2ccccc2)c1C=Nc1ccc(C)cc1,1,/,/,/
COc1ccccc1S(=O)(=O)N(C)C[C@H]1OCc2cn(nn2)CCCC(=O)N([C@@H](C)CO)C[C@@H]1C,/,-89*,/,-11

# From PubChem
